According to ChEMBL document CHEMBL5661986, “Discovery of the SMYD3 Inhibitor BAY-6035 Using Thermal Shift Assay (TSA)-Based High-Throughput Screening” (SLAS Discov, 2021):
Calls of active or inactive are those of the source. The rule behind the calls is not given here.

Columns and labels:
COLO-679 = test: Antiproliferative activity against human COLO-679 cells assessed as inhibition of cell viability measured for 3 to 5 days by alamar blue staining based assay; assay type: functional
[1] = target: Dual specificity mitogen-activated protein kinase kinase 5 (Homo sapiens, UniProt Q13163); test: Inhibition of MEK5 (unknown origin) by competition binding assay
[2] = target: T1, Histone-lysine N-methyltransferase SMYD3 (Homo sapiens, UniProt Q9H7B4); test: Binding affinity to recombinant human SMYD3 expressed in Escherichia coli assessed as dissociation constant by isothermal titration calorimetry
T1 sequence (Q9H7B4 whole entry): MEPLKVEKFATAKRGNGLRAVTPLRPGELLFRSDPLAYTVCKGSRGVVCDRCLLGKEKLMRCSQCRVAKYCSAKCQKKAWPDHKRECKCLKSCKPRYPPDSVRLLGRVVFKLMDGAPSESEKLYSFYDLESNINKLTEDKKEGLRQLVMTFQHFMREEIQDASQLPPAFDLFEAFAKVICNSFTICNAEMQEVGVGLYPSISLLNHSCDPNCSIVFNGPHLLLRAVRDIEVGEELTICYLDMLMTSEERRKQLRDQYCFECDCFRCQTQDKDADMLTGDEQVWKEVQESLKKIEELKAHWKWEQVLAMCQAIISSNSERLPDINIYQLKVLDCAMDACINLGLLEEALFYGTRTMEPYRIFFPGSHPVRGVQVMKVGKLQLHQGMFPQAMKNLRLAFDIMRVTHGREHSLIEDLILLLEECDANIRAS
Procedure, shortened: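 Syringe held compound at 0.3 mM in 20 mM HEPES pH 7.4, 150 mM NaCl, 0.005% Tween 20, 2.5% DMSO; eight 4 µL injections at 180 s intervals into SMYD3.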

[3] = target: Histone-lysine N-methyltransferase 2A (Homo sapiens) (UniProt Q03164); test: Inhibition of MLL1 (unknown origin)
[4] = target: Histone-lysine N-methyltransferase SUV39H2 (Homo sapiens) (UniProt Q9H5I1); test: Inhibition of SUV39H2 (unknown origin)
[5] = Cytotoxicity against human MCF-10A cells assessed as inhibition of cell viability measured for 3 to 5 days by alamar blue staining based assay; assay type: toxicity
Hs746T = test: Antiproliferative activity against human Hs746T cells assessed as inhibition of cell viability measured for 3 to 5 days by alamar blue staining based assay; assay type: functional
HaCaT = test: Antiproliferative activity against human HaCaT cells assessed as inhibition of cell viability measured for 3 to 5 days by alamar blue staining based assay; assay type: functional
[6] = target: Mitogen-activated protein kinase 14 (Homo sapiens, UniProt Q16539); test: Inhibition of p38alpha (unknown origin) by competition binding assay
[7] = target: Protein arginine N-methyltransferase 6 (Homo sapiens) (UniProt Q96LA8); test: Inhibition of PRMT6 (unknown origin)
SUD4 = test: Antiproliferative activity against human SU-DHL-4 cells assessed as inhibition of cell viability measured for 3 to 5 days by alamar blue staining based assay; assay type: functional
[8] = target: Vascular endothelial growth factor receptor 3 (Homo sapiens, UniProt P35916); test: Inhibition of FLT4 (unknown origin)
[9] = target: Histone-lysine N-methyltransferase SUV39H1 (Homo sapiens) (UniProt O43463); test: Inhibition of SUV39H1 (unknown origin)
[10] = target: T2, Histone-lysine N-methyltransferase SMYD3 (Homo sapiens) (UniProt Q9H7B4); test: Inhibition of SMYD3 (unknown origin)
T2 sequence (whole entry): T1 sequence (Q9H7B4 whole entry)
Procedure, shortened: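 Recombinant human SMYD3 (aa 1–428, E. coli-expressed, His tag removed by TEV) at 10 nM. Reaction with 335 nM ³H-SAM and 15 µM biotinylated MAP3K2(249–273) peptide in 20 mM Tris pH 9, 2.5 mM DTT, 0.01% Triton X-100, 40 min at 23 °C. GuHCl quench, then SPA count of incorporated radioactivity. Quadruplicates normalized to DMSO and no-enzyme controls; IC50 from four-parameter logistic fit.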

[11] = target: Mitogen-activated protein kinase kinase kinase kinase 1 (Homo sapiens, UniProt Q92918); test: Inhibition of MAP4K1 (unknown origin) by competition binding assay
[12] = target: Histone-lysine N-methyltransferase NSD3 (Homo sapiens) (UniProt Q9BZ95); test: Inhibition of NSD3 (unknown origin)
[13] = target: Cyclin-dependent kinase 2/cyclin E1 (Homo sapiens, UniProt P24941); test: Inhibition of CDK2/CyclinE (unknown origin) in presence of ATP; assay type: protein-complex assay
[14] = target: T1, Histone-lysine N-methyltransferase SMYD3; test: Binding affinity to biotinylated SMYD3 (unknown origin) assessed as dissociation constant using S-adenosyl-l-methionine as substrate by surface plasmon resonance analysis
Procedure, shortened: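 Biotinylated SMYD3 (aa 1–428) captured (~4700 RU) on streptavidin chip, empty reference flow cell; 25 °C; running buffer 20 mM HEPES pH 7.4, 150 mM NaCl, 3 mM EDTA, 0.05% Tween-20, 2% DMSO, plus 50 µM SAM. Single-cycle kinetics, five concentrations 25–2000 nM, 60 s contact, 300 s dissociation, 30 µL/min; triplicate.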

[15] = target: Protein arginine N-methyltransferase 7 (Homo sapiens) (UniProt Q9NVM4); test: Inhibition of PRMT7 (unknown origin)
HGC-27 = test: Antiproliferative activity against human HGC-27 cells assessed as inhibition of cell viability measured for 3 to 5 days by alamar blue staining based assay; assay type: functional
[16] = target: Histone-lysine N-methyltransferase SETD2 (Homo sapiens) (UniProt Q9BYW2); test: Inhibition of SETD2 (unknown origin)
[17] = tested on: Histone-lysine N-methyltransferase SMYD3 (Homo sapiens), Q9H7B4 [UNDEFINED MUTATION]; test: Inhibition of SMYD3 catalytic inactive mutant co-expressed with HA-tagged MAP3K2 transfected in human HeLa cells assessed as reduction of MAP3K2-K260me3 level at 1.1 uM incubated for 20 hrs by Western blotting analysis relative to control; assay type: cell-based
Procedure, shortened: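 After 4 h, compound or DMSO for 20 h. Lysates immunoblotted for MAP3K2-K260me3 (in-house antibody), HA, SMYD3 and MAP3K2 with infrared secondaries. K260me3 signal normalized to HA; three technical replicates, mean ± SEM, nonlinear fit.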

[18] = target: Interleukin-1 receptor-associated kinase 4 (Homo sapiens, UniProt Q9NWZ3); test: Inhibition of IRAK4 (unknown origin) in BGG-buffer in presence of ATP
[19] = target: Casein kinase I isoform gamma-3 (Homo sapiens, UniProt Q9Y6M4); test: Inhibition of CSNK1G3 (unknown origin)
[20] = target: Histone-lysine N-methyltransferase EHMT2 (Homo sapiens) (UniProt Q96KQ7); test: Inhibition of G9a (unknown origin)
[21] = target: Interleukin-1 receptor-associated kinase 1 (Homo sapiens, UniProt P51617); test: Inhibition of IRAK1 (unknown origin) in presence of ATP
Sequence of Interleukin-1 receptor-associated kinase 1 (P51617 whole entry): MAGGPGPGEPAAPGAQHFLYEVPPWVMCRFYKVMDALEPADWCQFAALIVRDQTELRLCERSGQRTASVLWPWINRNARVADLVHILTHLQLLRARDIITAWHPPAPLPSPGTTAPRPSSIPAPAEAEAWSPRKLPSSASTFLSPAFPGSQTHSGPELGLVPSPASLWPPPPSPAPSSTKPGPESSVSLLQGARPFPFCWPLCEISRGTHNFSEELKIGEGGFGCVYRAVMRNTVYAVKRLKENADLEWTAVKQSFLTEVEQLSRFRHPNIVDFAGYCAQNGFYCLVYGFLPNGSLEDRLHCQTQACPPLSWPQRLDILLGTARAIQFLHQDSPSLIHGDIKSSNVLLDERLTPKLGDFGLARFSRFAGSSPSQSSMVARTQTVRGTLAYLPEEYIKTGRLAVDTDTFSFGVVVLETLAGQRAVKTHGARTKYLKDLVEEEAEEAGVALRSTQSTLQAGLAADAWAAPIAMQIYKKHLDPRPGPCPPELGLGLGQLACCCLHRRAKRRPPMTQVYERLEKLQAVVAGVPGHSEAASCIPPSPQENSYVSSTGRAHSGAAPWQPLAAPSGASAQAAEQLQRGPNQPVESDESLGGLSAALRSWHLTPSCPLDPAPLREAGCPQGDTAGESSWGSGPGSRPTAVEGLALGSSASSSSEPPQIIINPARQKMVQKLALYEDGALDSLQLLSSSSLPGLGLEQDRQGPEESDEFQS

Sequence of Protein arginine N-methyltransferase 7 (Homo sapiens) (Q9NVM4 whole entry): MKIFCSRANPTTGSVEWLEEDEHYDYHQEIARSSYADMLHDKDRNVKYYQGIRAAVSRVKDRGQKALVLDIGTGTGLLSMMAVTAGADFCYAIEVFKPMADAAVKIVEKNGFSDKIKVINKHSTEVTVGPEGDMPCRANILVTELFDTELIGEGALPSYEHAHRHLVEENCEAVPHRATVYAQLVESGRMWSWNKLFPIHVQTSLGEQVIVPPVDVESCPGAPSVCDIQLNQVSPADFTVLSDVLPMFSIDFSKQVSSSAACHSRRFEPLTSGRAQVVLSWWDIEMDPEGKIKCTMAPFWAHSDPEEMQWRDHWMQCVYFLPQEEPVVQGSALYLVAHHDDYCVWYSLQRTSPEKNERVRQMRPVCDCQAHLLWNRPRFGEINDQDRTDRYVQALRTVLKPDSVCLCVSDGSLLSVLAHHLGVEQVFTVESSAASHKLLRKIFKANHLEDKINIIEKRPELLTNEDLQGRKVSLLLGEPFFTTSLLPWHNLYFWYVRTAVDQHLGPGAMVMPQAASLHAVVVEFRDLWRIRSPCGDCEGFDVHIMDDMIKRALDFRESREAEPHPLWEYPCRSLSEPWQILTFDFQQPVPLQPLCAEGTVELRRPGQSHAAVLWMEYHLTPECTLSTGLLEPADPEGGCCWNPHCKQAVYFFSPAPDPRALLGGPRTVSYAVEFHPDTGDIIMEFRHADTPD
Sequence of Dual specificity mitogen-activated protein kinase kinase 5 (Q13163 whole entry): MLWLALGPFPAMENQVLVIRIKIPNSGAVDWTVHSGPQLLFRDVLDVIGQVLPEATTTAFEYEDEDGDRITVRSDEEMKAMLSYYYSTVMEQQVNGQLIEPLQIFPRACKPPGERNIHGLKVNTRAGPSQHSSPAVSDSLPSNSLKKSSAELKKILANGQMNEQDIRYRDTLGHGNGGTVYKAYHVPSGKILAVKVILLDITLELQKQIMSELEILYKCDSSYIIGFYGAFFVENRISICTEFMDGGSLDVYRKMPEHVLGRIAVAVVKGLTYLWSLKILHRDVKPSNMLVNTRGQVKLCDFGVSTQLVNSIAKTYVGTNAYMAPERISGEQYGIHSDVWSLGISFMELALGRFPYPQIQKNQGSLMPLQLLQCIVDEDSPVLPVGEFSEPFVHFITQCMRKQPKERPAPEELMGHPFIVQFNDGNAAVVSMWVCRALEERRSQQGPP
Sequence of Histone-lysine N-methyltransferase NSD3 (Homo sapiens) (Q9BZ95 whole entry): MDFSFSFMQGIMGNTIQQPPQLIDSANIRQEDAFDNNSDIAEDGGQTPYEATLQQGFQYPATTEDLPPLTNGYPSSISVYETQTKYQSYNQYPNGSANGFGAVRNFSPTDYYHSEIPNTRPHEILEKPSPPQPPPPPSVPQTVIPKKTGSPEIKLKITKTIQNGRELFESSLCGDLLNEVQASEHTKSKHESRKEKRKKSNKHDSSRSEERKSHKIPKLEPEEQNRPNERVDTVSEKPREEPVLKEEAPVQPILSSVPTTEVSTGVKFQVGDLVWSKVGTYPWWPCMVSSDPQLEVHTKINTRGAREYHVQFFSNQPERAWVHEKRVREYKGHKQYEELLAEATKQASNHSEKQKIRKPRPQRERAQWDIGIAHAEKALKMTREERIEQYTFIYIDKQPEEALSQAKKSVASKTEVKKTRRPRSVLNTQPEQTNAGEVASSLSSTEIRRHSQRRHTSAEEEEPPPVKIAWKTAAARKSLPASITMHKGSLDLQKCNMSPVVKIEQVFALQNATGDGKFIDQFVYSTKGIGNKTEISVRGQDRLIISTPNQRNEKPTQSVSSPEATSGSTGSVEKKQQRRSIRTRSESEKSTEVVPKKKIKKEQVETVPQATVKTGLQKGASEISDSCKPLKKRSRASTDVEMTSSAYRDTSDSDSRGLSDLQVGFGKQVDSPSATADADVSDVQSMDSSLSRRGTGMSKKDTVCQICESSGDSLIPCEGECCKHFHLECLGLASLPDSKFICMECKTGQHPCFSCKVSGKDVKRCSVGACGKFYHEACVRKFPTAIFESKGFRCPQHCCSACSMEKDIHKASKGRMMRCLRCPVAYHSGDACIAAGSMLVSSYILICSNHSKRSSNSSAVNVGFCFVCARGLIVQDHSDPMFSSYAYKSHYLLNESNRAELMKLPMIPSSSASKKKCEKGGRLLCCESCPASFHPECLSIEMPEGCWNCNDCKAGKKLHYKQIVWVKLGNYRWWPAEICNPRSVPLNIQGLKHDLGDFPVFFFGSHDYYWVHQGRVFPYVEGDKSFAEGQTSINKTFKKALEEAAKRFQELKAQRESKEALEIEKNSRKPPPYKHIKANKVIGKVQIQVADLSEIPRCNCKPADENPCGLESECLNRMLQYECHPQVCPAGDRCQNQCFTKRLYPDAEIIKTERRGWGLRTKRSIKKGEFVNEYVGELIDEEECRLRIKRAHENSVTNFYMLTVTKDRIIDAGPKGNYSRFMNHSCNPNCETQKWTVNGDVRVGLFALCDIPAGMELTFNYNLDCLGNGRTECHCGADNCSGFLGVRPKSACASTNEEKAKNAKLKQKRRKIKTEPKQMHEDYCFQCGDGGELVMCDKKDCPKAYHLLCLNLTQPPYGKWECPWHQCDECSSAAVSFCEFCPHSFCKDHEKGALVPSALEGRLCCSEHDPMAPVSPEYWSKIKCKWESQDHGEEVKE
Sequence of Vascular endothelial growth factor receptor 3 (P35916 whole entry): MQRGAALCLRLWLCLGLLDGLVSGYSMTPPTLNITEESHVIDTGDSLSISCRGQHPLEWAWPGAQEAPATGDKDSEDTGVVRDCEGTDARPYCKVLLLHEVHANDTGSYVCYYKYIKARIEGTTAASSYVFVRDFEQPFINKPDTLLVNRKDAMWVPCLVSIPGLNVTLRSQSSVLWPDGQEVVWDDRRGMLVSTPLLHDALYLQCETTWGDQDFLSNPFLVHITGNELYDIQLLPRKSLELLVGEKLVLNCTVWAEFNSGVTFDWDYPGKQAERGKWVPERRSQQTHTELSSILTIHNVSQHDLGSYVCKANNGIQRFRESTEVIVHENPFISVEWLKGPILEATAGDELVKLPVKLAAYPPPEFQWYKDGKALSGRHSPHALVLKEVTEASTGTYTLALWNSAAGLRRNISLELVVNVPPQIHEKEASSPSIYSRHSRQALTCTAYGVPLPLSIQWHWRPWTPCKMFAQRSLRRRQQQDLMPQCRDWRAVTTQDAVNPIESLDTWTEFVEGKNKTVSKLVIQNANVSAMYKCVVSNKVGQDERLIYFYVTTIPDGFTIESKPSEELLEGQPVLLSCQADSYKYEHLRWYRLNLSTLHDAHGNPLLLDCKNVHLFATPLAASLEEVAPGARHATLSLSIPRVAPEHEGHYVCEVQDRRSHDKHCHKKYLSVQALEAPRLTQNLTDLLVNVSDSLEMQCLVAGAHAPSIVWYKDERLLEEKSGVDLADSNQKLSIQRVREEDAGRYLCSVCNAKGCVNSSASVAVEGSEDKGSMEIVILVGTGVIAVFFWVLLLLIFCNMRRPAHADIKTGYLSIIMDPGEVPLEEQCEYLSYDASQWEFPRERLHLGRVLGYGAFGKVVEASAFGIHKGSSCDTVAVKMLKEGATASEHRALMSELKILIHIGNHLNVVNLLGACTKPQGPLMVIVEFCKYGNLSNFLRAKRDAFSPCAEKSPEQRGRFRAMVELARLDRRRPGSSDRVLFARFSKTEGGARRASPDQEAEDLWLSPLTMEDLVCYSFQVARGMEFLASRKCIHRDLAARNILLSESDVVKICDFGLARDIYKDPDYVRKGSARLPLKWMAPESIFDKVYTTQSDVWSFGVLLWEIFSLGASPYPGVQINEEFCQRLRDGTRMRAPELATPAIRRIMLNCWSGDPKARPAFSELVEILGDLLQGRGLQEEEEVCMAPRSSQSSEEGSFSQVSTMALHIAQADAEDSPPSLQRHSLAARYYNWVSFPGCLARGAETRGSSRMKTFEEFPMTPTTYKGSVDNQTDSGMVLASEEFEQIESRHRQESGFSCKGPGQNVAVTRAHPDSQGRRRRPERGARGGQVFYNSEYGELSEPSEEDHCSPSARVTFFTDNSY
Sequence of Histone-lysine N-methyltransferase SUV39H2 (Homo sapiens) (Q9H5I1 whole entry): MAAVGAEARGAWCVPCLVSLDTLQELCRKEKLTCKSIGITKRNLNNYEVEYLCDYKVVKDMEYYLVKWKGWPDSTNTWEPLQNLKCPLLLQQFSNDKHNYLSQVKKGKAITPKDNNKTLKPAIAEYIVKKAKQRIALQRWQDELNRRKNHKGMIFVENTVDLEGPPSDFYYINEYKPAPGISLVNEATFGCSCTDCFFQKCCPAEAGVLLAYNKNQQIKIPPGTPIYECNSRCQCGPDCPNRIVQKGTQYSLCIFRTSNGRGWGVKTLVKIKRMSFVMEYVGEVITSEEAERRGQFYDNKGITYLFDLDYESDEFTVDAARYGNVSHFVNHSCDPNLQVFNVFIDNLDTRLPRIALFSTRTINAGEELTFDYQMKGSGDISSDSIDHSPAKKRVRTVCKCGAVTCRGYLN

IC50 (COLO-679): > 10 µM | IC50 [1]: > 20 µM | Kd [2]: 0.133 µM | inhibition [3]: inactive | inhibition [4]: inactive | IC50 [6]: > 20 µM | inhibition [7]: inactive | IC50 [8]: > 20 µM | inhibition [9]: inactive | inhibition [10]: Active | IC50 [11]: > 20 µM | inhibition [12]: inactive | IC50 [13]: > 20 µM | Kd [14]: 0.097 µM | inhibition [15]: inactive | inhibition [16]: inactive | inhibition [17]: 86% | IC50 [18]: > 20 µM | IC50 [19]: > 20 µM | inhibition [20]: inactive | IC50 [21]: > 20 µM
Compound: C[C@H]1CC(=O)Nc2cc(C(=O)NCCC3CC3)ccc2N1C(=O)N1CC2CC2C1 (stereo partly specified)
IC50 [5]: > 10 µM | IC50 (Hs746T): > 10 µM | IC50 (HaCaT): > 10 µM | IC50 (SUD4): > 10 µM | IC50 (HGC-27): > 10 µM
